In ChEMBL document CHEMBL4020714, “Design, synthesis, and evaluation of curcumin derivatives as Nrf2 activators and cytoprotectors against oxidative death” (Eur J Med Chem, 2017):
Activity calls are given as the source filed them. The calls are words filed in the database; no cut-off is given here.

Experiments:
[1] = molecular target: T1, Nuclear factor erythroid 2-related factor 2 (Homo sapiens) (UniProt Q16236); assay: Activation of Nrf2 in human HepG2 cells assessed as cytoprotection against t-BHP-induced oxidative cell death at 5 uM incubated for 24 hrs followed by compound removal with subsequent incubation with 900 uM of t-BHP for 6 hrs by MTT assay; assay type: cell-based
T1 sequence (whole entry): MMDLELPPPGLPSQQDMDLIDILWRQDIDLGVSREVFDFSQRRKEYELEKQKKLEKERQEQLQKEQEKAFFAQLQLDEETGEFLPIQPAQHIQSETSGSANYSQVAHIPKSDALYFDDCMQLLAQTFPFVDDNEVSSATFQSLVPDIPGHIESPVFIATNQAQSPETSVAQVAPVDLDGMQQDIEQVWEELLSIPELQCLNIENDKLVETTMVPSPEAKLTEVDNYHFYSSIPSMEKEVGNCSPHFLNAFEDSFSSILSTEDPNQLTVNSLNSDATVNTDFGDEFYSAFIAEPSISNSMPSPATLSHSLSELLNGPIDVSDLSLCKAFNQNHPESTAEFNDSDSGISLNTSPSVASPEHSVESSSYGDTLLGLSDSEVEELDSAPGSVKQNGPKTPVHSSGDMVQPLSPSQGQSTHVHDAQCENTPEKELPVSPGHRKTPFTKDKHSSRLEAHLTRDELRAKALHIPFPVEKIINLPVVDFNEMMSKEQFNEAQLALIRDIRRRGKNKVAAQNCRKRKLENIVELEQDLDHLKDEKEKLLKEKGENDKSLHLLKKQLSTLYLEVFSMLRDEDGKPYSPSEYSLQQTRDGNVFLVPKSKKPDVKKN
Method in brief: (§1)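 HepG2 cells (5×10^3/well) seeded and grown 24 h in 1640 medium with 10% FBS at 37 °C and 5% CO2. Compound is added for 24 h, then removed, and cells are challenged with 900 μM t-BHP for 6 h at 37 °C. MTT (0.5 mg/mL) is added for 4 h, formazan dissolved in DMSO, and absorbance read at 570 nm. Where used, inhibitors are added 1 h before compound. Mean ± SD of three independent experiments.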

[2] = system: HepG2; assay: Cytotoxicity against human HepG2 cells assessed as reduction in cell viability at 5 uM after 24 hrs by MTT assay; assay type: cell-based; settings: hepg2, 24 h
Method in brief: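 MTT viability in HepG2 cells (5×10^3/well) after 24 h exposure to compound at 5 μM. Formazan dissolved in DMSO and absorbance read at 570 nm. Mean ± SD of three independent experiments.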

[3] = Stability of the compound in PBS at 40 uM at pH 7.4 at 25 degC measured for 30 mins by UV-Vis spectrophotometric analysis; assay type: physicochemical; settings: buffer, pH 7.4, 0.5 h
Method in brief: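 Compound at 40 μM in PBS (pH 7.4) at 25 °C. UV-visible absorption spectra recorded every 2 min for 30 min against blanks of solution plus DMSO.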

[4] = molecular target: T1, Nuclear factor erythroid 2-related factor 2 (Homo sapiens); assay: Activation of Nrf2 in human HepG2 cells assessed as increase in HO-1 expression level at 20 uM by Western blot analysis; assay type: cell-based
Method in brief: (§2)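 HepG2 cells (2×10^6/well) treated at the indicated concentrations and times. Whole-cell lysates, or nuclear and cytoplasmic fractions, are prepared and quantified by BCA. Samples are run at 40 μg/lane on 12% SDS-PAGE, transferred to nitrocellulose, probed with specific antibodies and HRP secondary (1/5000), and detected by ECL. Where used, LY294002 (15 μM), SP600125 (25 μM) or DTT (400 μM) is added 1 h before compound.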

[5] = molecular target: T1, Nuclear factor erythroid 2-related factor 2 (Homo sapiens); assay: Activation of Nrf2 in human HepG2 cells assessed as increase in Nrf2 expression level at 20 uM by Western blot analysis; assay type: cell-based; method in brief: as §2
[6] = molecular target: T1, Nuclear factor erythroid 2-related factor 2 (Homo sapiens); assay: Activation of Nrf2 in human HepG2 cells assessed as increase in GCLC expression level at 20 uM by Western blot analysis; assay type: cell-based; method in brief: as §2
[7] = molecular target: T1, Nuclear factor erythroid 2-related factor 2 (Homo sapiens); assay: Activation of Nrf2 in human HepG2 cells assessed as increase in GCLM expression level at 20 uM by Western blot analysis; assay type: cell-based; method in brief: as §2
[8] = molecular target: T1, Nuclear factor erythroid 2-related factor 2 (Homo sapiens); assay: Activation of Nrf2 in human HepG2 cells assessed as cytoprotective activity against t-BHP-induced oxidative cell death at 20 uM incubated for 24 hrs followed by compound removal with subsequent incubation with 900 uM of t-BHP for 6 hrs by MTT assay; assay type: cell-based; method in brief: as §1
[9] = molecular target: T1, Nuclear factor erythroid 2-related factor 2 (Homo sapiens); assay: Activation of Nrf2 in human HepG2 cells assessed as increase in GCLM expression level after 3 hrs by Western blot analysis; assay type: cell-based; method in brief: as §2
[10] = molecular target: T1, Nuclear factor erythroid 2-related factor 2 (Homo sapiens); assay: Activation of Nrf2 in human HepG2 cells assessed as increase in GCLC expression level after 3 hrs by Western blot analysis; assay type: cell-based; method in brief: as §2
[11] = molecular target: T1, Nuclear factor erythroid 2-related factor 2 (Homo sapiens); assay: Activation of Nrf2 in human HepG2 cells assessed as increase in Nrf2 expression level after 3 hrs by Western blot analysis; assay type: cell-based; method in brief: as §2
[12] = molecular target: T1, Nuclear factor erythroid 2-related factor 2 (Homo sapiens); assay: Activation of Nrf2 in human HepG2 cells assessed as increase in HO-1 expression level after 3 hrs by Western blot analysis; assay type: cell-based; method in brief: as §2

Row | Structure (SMILES) | Activity [1] | Activity [2] | Stability [3] | also measured
1 | COc1cc(/C=C/C(=O)CC(=O)/C=C/c2ccc(O)c(OC)c2)ccc1O [CURCUMIN] | Active | Non-Toxic | Unstable | 
2 | COc1ccc(/C=C/C(=O)C(C)(C)C(=O)/C=C/c2ccc(OC)c(OC)c2)cc1OC | Active | Non-Toxic | Unstable | 
3 | COc1cc(/C=C/C(=O)C(C)(C)C(=O)/C=C/c2cc(OC)c(OC)c(OC)c2)cc(OC)c1OC | Active | Non-Toxic |  | 
4 | CC(C)(C)c1cc(O)ccc1O |  |  |  | Activity [4]: Active; Activity [5]: Active; Activity [6]: Active; Activity [7]: Active; Activity [8]: Active
5 | CC(C)(C(=O)/C=C/c1ccccc1O)C(=O)/C=C/c1ccccc1O | Active | Non-Toxic |  | 
6 | COc1cccc(/C=C/C(=O)C(C)(C)C(=O)/C=C/c2cccc(OC)c2)c1 | Active | Non-Toxic |  | 
7 | CC(C)(C(=O)CCc1ccc(O)c(O)c1)C(=O)CCc1ccc(O)c(O)c1 | Active | Non-Toxic |  | Activity [9]: inactive; Activity [10]: inactive; Activity [11]: inactive; Activity [12]: inactive
8 | COc1cc(/C=C/C(=O)C(C)(C)C(=O)/C=C/c2ccc(O)c(OC)c2)ccc1O | Active | Non-Toxic | Stable | 
9 | CC(C)(C(=O)/C=C/c1ccccc1C(F)(F)F)C(=O)/C=C/c1ccccc1C(F)(F)F | Active | Non-Toxic |  | 
10 | CC(C)(C(=O)/C=C/c1ccccc1)C(=O)/C=C/c1ccccc1 | Active | Non-Toxic | Unstable | Activity [9]: inactive; Activity [10]: inactive; Activity [11]: inactive; Activity [12]: inactive
11 | COc1ccccc1/C=C/C(=O)C(C)(C)C(=O)/C=C/c1ccccc1OC | Active | Non-Toxic |  | 
12 | COc1cccc(OC)c1/C=C/C(=O)C(C)(C)C(=O)/C=C/c1c(OC)cccc1OC | Active | Non-Toxic |  | 
